Sampled rows, rich in hits. Any-hit rate of the full collection: about 4.9%.
NPY Y1 blocker: antagonists of human neuropeptide Y receptor Y1. P25929. HEK293-CNG Y1 cells, membrane potential fluorescence; NPY at EC95, then isoproterenol. inhibition, % at 3.6 µM. 200,000 tested, 1% active. AID 1040;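 active means inhibition above the campaign mean inhibition of all tested compounds plus 3 SD, cut at about 20% in these data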;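 further: 0% = DMSO wells given NPY plus isoproterenol and 100% = isoproterenol alone without NPY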
Target sequence (P25929 whole entry, looked up): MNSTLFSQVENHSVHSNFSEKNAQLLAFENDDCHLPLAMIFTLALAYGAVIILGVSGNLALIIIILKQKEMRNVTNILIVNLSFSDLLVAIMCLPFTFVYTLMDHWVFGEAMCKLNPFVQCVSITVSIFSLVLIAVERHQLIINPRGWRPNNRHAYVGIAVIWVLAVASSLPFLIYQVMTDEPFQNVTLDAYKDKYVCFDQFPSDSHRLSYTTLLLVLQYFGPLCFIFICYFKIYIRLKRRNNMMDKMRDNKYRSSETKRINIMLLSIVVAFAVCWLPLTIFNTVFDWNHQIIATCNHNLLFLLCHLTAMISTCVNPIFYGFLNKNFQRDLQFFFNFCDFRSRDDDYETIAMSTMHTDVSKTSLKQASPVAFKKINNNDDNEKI
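Assay system: HEK293 Y1/CNG channel cell line; Doses: single compound dose of 3.6 µM, 0.4% DMSO; Timing: dye 3 h, compound 60 min room temperature, stimulation 45 min; Technique: Membrane-potential fluorescent dye readout; Measure: % inhibition of NPY effect.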
NPY-Y2 PAM-ag: human NPY-Y2 potentiation or agonism, primary screen. P49146. cells expressing NPY-Y2, potentiator/agonist read-out. activation, % at 3.6 µM. 220,000 tested, 0.45% active. AID 1359; in the data active means activation above about 27%;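 further: cells stimulated with NPY near EC25 plus isoproterenol at EC100; 0% = vehicle plus submaximal agonist and 100% = vehicle plus saturating agonist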
RAM network inh: yeast RAM network inhibition | 190,000 tested, 1.8% active | inhibition, % at 50 µM | S. cerevisiae dse1pr::URA3 reporter, 5-FOA growth OD615, 2 d; analog-sensitive cbk1-as2 kinase mutant strain;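 active means inhibition above a set limit, 3 SD over mean compound inhibition, cut at about 8.4% in these data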;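 further: 0% = DMSO-only wells with no growth and 100% = 10 µM 1-NA-PP1 full growth; inhibition rescues growth on 5-FOA so higher OD means more RAM inhibition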
NPY1 pot ag: potentiators or agonists of human neuropeptide Y receptor Y1; P25929; NPY-Y1 expressing cells, potentiator/agonist activation; 220,000 tested, 0.37% active; activation, % at 3.6 µM; in the data active means activation above about 33%, passing the limit was not always enough;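 further: cells stimulated with NPY at EC10 then isoproterenol at EC100; 0% = low agonist plus stimulus and 100% = saturating agonist plus stimulus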
WT yeast gro inh: growth inhibition of WT yeast, mitochondrial fusion screen; 190,000 tested, 2.1% active; inhibition, % at 10 µM; mitochondrial fusion phenotypic screen, WT strain; AID 1362; in the data active means inhibition above about 58%; tested in S. cerevisiae
NPY Y2 blocker: antagonists of human neuropeptide Y receptor Y2; P49146; NPY-Y2 expressing cells, antagonist mode; inhibition, % at 2.7 µM; 140,000 tested, 0.99% active; AID 793; in the data active means inhibition above about 17%;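 further: 0% = vehicle with agonist challenge and 100% = reference antagonist with challenge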
Active calls of the source: *; / = no result shown.

SMILES	NPY Y1 blocker	NPY-Y2 PAM-ag	RAM network inh	NPY1 pot ag	WT yeast gro inh	NPY Y2 blocker
CCC(c1nnnn1Cc1ccco1)N1CCN(C(=O)c2ccco2)CC1 (configuration not stated)	-10.1	5.1	1.5	-11.4	3.7	0.9
CC(C)C(=O)c1ccc(O)c(O)c1	/	-10.8	/	2.8	/	/
COc1cccc(NC(=O)CCc2nc(-c3ccccc3F)no2)c1	4.6	-23.6	0.7	-25.2	5.9	7.7
Cc1ccc(OCC(=O)O)c(-n2nc3ccccc3n2)c1	7.4	-14.9	0.3	-23.4	5.3	1.6
O=C1CC(N(CCc2ccccc2)C(=S)Nc2ccccc2)C(=O)N1c1ccc(Br)cc1 (configuration not stated)	1.6	2.4	4.3	30.9	69.5*	1.7
Cc1cccc(Oc2nc(CN3CCOCC3)nc3sc4c(c23)CCCC4)c1	20.4*	-3.3	0.4	-21.7	31.7	29.1*
COc1cc(/C=C2\S/C(=N/S(=O)(=O)Cc3ccccc3)NC2=O)c([N+](=O)[O-])cc1OC	/	-6.0	/	-5.2	/	/
COc1ccc(C(=O)N(Cc2nc(-c3ccc(C)cc3)no2)C2CCCCC2)cc1OC	14.8	-2.7	2.1	-8.1	64.9*	8.2
COc1ccccc1-c1cc(C(=O)N2CCN(c3ccc(F)cc3)CC2)no1	-0.5	0.6	9.4*	8.2	12.4	11.7
NC(=S)NNC(=O)C12CC3CC(CC(C3)C1)C2	7.7	-3.2	-1.1	-14.3	-5.7	1.0
O=C(COc1cccc2ccccc12)Nc1nc2ccccc2[nH]1	15.8	-9.3	1.6	-43.6	67.0*	15.0
N#CCCn1cc(C(=O)Nc2ccc(C(=O)O)cc2)c(-c2ccc([N+](=O)[O-])cc2)n1	-3.0	-5.7	8.8*	-10.3	10.0	/
CCOCC(=O)Nc1cc(C(F)(F)F)ccc1Oc1cccc(Br)c1	8.1	-0.2	0.5	-5.4	66.2*	8.5
CC1CC(=O)c2c(cc3c(-c4c(O)cc(O)c5c(O)c6c(cc45)OC(C)CC6=O)c(O)cc(O)c3c2O)O1 (configuration not stated)	2.8	-19.2	9.4*	-3.0	24.7	/
Cc1ccc(C2(O)CN(c3ccccc3)C3=[N+]2CCS3)cc1 (configuration not stated)	11.5	-2.3	-0.2	1.6	-9.3	11.1
Cc1nn(Cc2ccccc2Cl)c(C)c1NC(=O)c1ccn(C)n1	2.5	7.7	1.1	4.1	-4.1	0.1
Clc1cccc(Nc2nc(-c3ccncc3)cs2)c1	-18.1	50.7*	1.7	45.5*	39.6	/
COc1cc(C(=O)NCCC(=O)NCCc2ccc(Cl)cc2)cc(OC)c1OC	-0.7	-7.4	0.0	2.7	-23.5	2.2
Cc1ccc(S(=O)(=O)N2CCOCC2)cc1NC(=O)COC(=O)Cc1ccsc1	7.8	5.7	0.5	-4.3	-5.7	-0.4
Cc1cc(NC(=O)C2CCCC2)nc2c1c(=O)oc1ccccc12	7.0	2.7	5.4	19.1	26.1	5.0
Cc1oc(C(C)(C)C)cc1C(=O)Nc1cccc(/C=C/C(=O)O)c1	4.0	0.3	8.4*	1.0	-1.6	1.6
Cc1nn(C)c(Cl)c1CN1CCC(CO)(CCOc2ccccc2)CC1	2.0	4.8	0.5	13.0	-0.1	/
CC1(C)Cc2nc(Cl)c(C(=O)O)cc2CO1	2.6	10.8	0.3	1.4	-7.8	/
O=C(CSc1nnc(Cc2cccs2)n1Cc1ccco1)Nc1ccc(Cl)cc1Cl	30.9*	-6.2	4.0	-19.7	21.3	23.2*
CC(C)c1nc2n[nH]c(N)c2c2c1CCCC2	2.1	-12.3	3.2	13.1	-1.0	2.5
SMILES	NPY Y1 blocker	NPY-Y2 PAM-ag	RAM network inh	NPY1 pot ag	WT yeast gro inh	NPY Y2 blocker
COc1ccc(Cl)cc1CN1CCN(c2nc(C)cc(C)c2C#N)CC1	6.2	-6.8	0.3	-31.2	32.7	-0.6
CCCCOc1ccccc1Cn1c(=O)oc2ccccc21	13.4	4.5	11.0*	-0.7	17.7	2.4
Cc1ccccc1NC1C=CS(=O)(=O)C1 (configuration not stated)	1.4	106.9*	0.1	21.5	-24.0	0.5
Cc1onc(C(=O)Nc2sc3c(c2C#N)CCCC3)c1[N+](=O)[O-]	3.8	5.7	2.2	4.9	-9.5	/
CCCOc1ccccc1C(=O)N(Cc1ccco1)C1CCS(=O)(=O)C1 (configuration not stated)	0.7	-3.5	0.0	-4.5	-18.2	1.5
O=C(CCSCc1ccccc1Cl)N1CCN(c2cccc(Cl)c2)CC1	8.8	-29.2	6.4	-17.1	60.7*	8.9
Cc1ccccc1NC(=O)c1c(F)c(F)c(F)c(F)c1F	-2.9	-4.5	-1.1	7.7	6.7	-0.4
O=C(Nc1ccccc1)N1N=C(c2ccc(F)cc2)CC1c1ccc(F)cc1 (configuration not stated)	1.1	11.7	9.6*	-8.2	45.8	4.6
CCOC(=O)N1CCN(C(=O)C2CCCN(S(=O)(=O)c3cc(C)ccc3OC)C2)CC1 (configuration not stated)	7.2	4.8	-0.2	7.2	4.3	-3.1
CC(OC(=O)c1ccc(S(=O)(=O)N(C)c2ccccc2)cc1)C(=O)NCCC1=CCCCC1 (configuration not stated)	-1.1	2.7	8.8*	-5.7	-0.7	1.0
O=C(N/N=C/c1cccc(F)c1)c1cc(-c2ccco2)nc2ccccc12	-3.6	-6.1	4.8	-5.4	59.9*	2.2
CCOC(=O)Cc1c(Sc2ccccc2)c2ccccc2n1C	8.2	-4.1	3.5	-11.5	66.3*	9.8
Cc1ccc(NC(=O)CSCC(N)=O)cc1C	0.8	9.2	2.1	11.8	16.4	4.2
CN1CCN(c2nc3c(c(=O)n(C)c(=O)n3C)n2Cc2cccc3ccccc23)CC1	3.2	7.7	1.4	-7.4	-41.4	2.9
Cc1ccc(-c2csc(NC(=O)c3ccc(-c4ccccc4)cc3)n2)o1	5.1	25.0	3.0	-6.5	77.5*	4.0
COC(=O)CC1=NN(c2ccccc2)C(=O)/C1=C\c1ccc(OC)cc1	-2.7	-9.3	9.5*	9.2	-13.9	-0.6
CC1=CC2CC1C1C(=O)N(c3ccc(S(=O)(=O)Nc4nc(C)cc(C)n4)cc3)C(=O)C21 (configuration not stated)	0.8	-1.5	9.8*	-23.3	-4.2	8.2
CC(=O)Nc1ccc(C(=O)OCc2ccc(Br)cc2)cc1	-8.4	10.4	2.6	5.5	69.3*	-0.9
COc1cc(NC(=O)C(=O)Nc2ccc3nc4n(c(=O)c3c2)CCCCC4)cc(OC)c1OC	/	-2.4	/	0.7	/	/
COc1ccc(/C=C(/NC(=O)c2ccc(OC)cc2)C(=O)NCCc2c[nH]c3ccccc23)cc1	1.5	0.0	8.5*	-8.5	-2.5	4.0
COc1ccc(O[C@H]2C=C[C@@H](c3ccccc3)O[C@@H]2CO/N=C(\C)CCN2CCCCc3nc(C)c(C)cc32)cc1	21.8*	-8.5	0.4	-29.6	60.1*	21.4*

Screens as filed in PubChem.
